Assay results taken from ChEMBL document CHEMBL1123555, “1,2-Bis(sulfonyl)hydrazines. 3. Effects of structural modification on antineoplastic activity” (1987).

Legend:
Mus musculus [1] = species: Mus musculus; assay: Antitumor activity against L1210 leukemia cells in mice (activity expressed as average survival time of treated/control animals x 100); type: functional
How it was run: (§1)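 Compound given ip as a fine suspension (homogenized in drops of 20% aqueous Tween 80, made to volume with isotonic saline) at 10-150 mg/kg per day, once daily for 6 consecutive days starting 24 h after implantation. Vehicle-injected tumor-bearing controls were included. Read-out was survival time; body-weight change over therapy was the toxicity indicator.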

[2] = Antitumor activity against mouse B16 melanoma cells, calculated as average change in body weight from onset to termination of therapy; type: functional
How it was run: (§2)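 Tumor-bearing mice in groups of five, dosed i.p. daily for 6 days from 24 h post-implantation with suspensions in Tween 80/isotonic saline at 10-150 mg/kg per day; vehicle controls run alongside. Mice weighed during the experiment. Average percent body-weight change from onset to termination of therapy was taken as the toxicity index, reported at the optimal-survival dose.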

L1210 = assay: Antitumor activity against L1210 leukemia cells in mice, activity is expressed as optimal effective dose.; type: functional, Mus musculus
How it was run: (§3)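 Transplanted tumor in mice, given i.p. once daily for 6 consecutive days starting 24 h after implantation. Doses span 10-150 mg/kg per day as fine suspensions homogenized in a few drops of 20% aqueous Tween 80 and made up with isotonic saline. Groups of five; vehicle-injected tumor-bearing controls. %T/C = mean survival time treated/control × 100. Value is the daily dose giving maximum %T/C.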

Mus musculus [3] = species: Mus musculus; assay: Antitumor activity against L1210 leukemia cells in mice calculated as average change in body weight from onset to termination of therapy; type: functional; how it was run: as §2
Mus musculus [4] = species: Mus musculus; assay: Antitumor activity against B16 melanoma cells in mice. Activity is expressed as optimal effective dose.; type: functional; how it was run: as §3
[5] = Antitumor activity against B16 melanoma cells in mice, activity is expressed as average survival time of treated/control animals x 100.; type: functional, Mus musculus; how it was run: as §1
Mus musculus [6] = species: Mus musculus; assay: Antitumor activity against B16 melanoma cells in mice, activity is expressed as optimal effective dose; type: functional; how it was run: as §3

Compound	T/C (Mus musculus [1]) [%]	Weight change [2] [%]	Dose (L1210) [mg/kg]	Weight change (Mus musculus [3]) [%]	Dose (Mus musculus [4]) [mg/kg]	T/C [5] [%]	Dose (Mus musculus [6]) [mg/kg]
CCS(=O)(=O)NN(C)S(=O)(=O)c1ccc(C)cc1	162	-1.1	30	-2.6	50	–	–
COc1ccc(S(=O)(=O)NN(C)S(=O)(=O)c2ccc(C)cc2)cc1	–	9.1	100	7.8	100	200	–
Cc1ccc(S(=O)(=O)NN(C)S(=O)(=O)c2ccc(Cl)cc2)cc1	–	-0.4	100	5.5	50	–	–
Cc1ccc(S(=O)(=O)N(C)NS(=O)(=O)c2ccccc2)cc1	–	8.5	50	2	150	–	–
CN(NS(=O)(=O)c1ccc(Cl)cc1)S(=O)(=O)c1ccc(Cl)cc1	–	4.8	150	1.3	50	163	–
COc1ccc(S(=O)(=O)N(C)NS(=O)(=O)c2ccc(C)cc2)cc1	–	-14	150	9.8	100	–	–
Cc1ccc(S(=O)(=O)N(C)NS(C)(=O)=O)cc1	–	-1.9	30	-7.9	10	–	–
Cc1ccc(S(=O)(=O)N(C)NS(=O)(=O)c2ccc(Cl)cc2)cc1	–	2.9	50	3.7	50	–	–
COc1ccc(S(=O)(=O)NN(C)S(=O)(=O)c2ccccc2)cc1	–	-5.9	50	4.5	50	–	–
Cc1ccc(S(=O)(=O)NN(C)S(=O)(=O)c2ccccc2)cc1	–	0.8	50	10.7	50	–	–
CN(NS(=O)(=O)c1ccc(Br)cc1)S(=O)(=O)Cc1ccccc1	–	4.7	–	–	–	–	50
COc1ccc(S(=O)(=O)NN(C)S(=O)(=O)c2ccc(OC)cc2)cc1	–	-2.4	50	–	100	191	–
Cc1ccc(S(=O)(=O)NN(C)S(=O)(=O)c2ccc(I)cc2)cc1	–	1.4	–	–	50	–	–
CN(NS(=O)(=O)c1ccccc1)S(=O)(=O)Cc1ccccc1	–	-1.5	50	-3.1	50	–	–
COc1ccc(S(=O)(=O)N(C)NS(=O)(=O)c2ccccc2)cc1	142	4.7	100	-3.9	100	–	–
CN(NS(=O)(=O)Cc1ccccc1)S(=O)(=O)Cc1ccccc1	–	-17.1	–	–	150	–	–
COc1ccc(S(=O)(=O)N(C)NS(=O)(=O)Cc2ccccc2)cc1	153	2.1	50	1.5	50	160	–
CN(NS(=O)(=O)c1ccc(Br)cc1)S(=O)(=O)c1ccccc1	–	-1.6	–	–	50	–	–
CN(NS(=O)(=O)c1ccccc1)S(=O)(=O)c1ccc(Cl)cc1	115	2.3	50	6.8	50	–	–
Cc1ccc(S(=O)(=O)NN(C)S(=O)(=O)c2ccc(C)cc2)cc1	–	-2.7	50	3.7	150	–	–
CN(NS(=O)(=O)Cc1ccccc1)S(=O)(=O)c1ccccc1	–	2.2	–	–	100	186	–
CC(=O)Nc1ccc(S(=O)(=O)N(C)NS(=O)(=O)c2ccc(Br)cc2)cc1	–	-5.7	–	–	–	–	150
Cc1ccc(S(=O)(=O)NN(C)S(C)(=O)=O)cc1	186	-8.6	40	-12.3	60	256	–
CN(NS(=O)(=O)c1ccc(Cl)cc1)S(=O)(=O)Cc1ccccc1	–	1.4	50	10.2	50	–	–
CN(NS(=O)(=O)/C=C/c1ccccc1)S(=O)(=O)c1ccc(Cl)cc1	–	1.1	–	–	50	–	–
CCS(=O)(=O)NN(C)S(=O)(=O)c1ccc(Cl)cc1	–	-0.1	–	–	10	–	–

Compound	T/C (Mus musculus [1]) [%]	Weight change [2] [%]	Dose (L1210) [mg/kg]	Weight change (Mus musculus [3]) [%]	Dose (Mus musculus [4]) [mg/kg]	T/C [5] [%]	Dose (Mus musculus [6]) [mg/kg]
CCS(=O)(=O)NN(C)S(=O)(=O)c1ccc(Br)cc1	–	4.5	–	–	–	190	30
CN(NS(=O)(=O)/C=C/c1ccccc1)S(=O)(=O)c1ccc(Br)cc1	–	0.7	–	–	–	–	100
CN(NS(=O)(=O)/C=C/c1ccccc1)S(=O)(=O)/C=C/c1ccccc1	–	2	–	–	–	–	50
Cc1ccc(S(=O)(=O)N(C)NS(=O)(=O)c2ccc([N+](=O)[O-])cc2)cc1	–	1.4	–	–	100	–	–
COc1ccc(S(=O)(=O)N(C)NS(C)(=O)=O)cc1	–	-7.5	20	-6.4	20	–	–
CN(NS(=O)(=O)c1ccc(Cl)cc1)S(=O)(=O)c1ccccc1	–	-2.9	50	14.6	100	–	–
CN(NS(=O)(=O)c1ccccc1)S(=O)(=O)c1ccc2ccccc2c1	–	5.1	100	1.8	50	–	–
CN(NS(=O)(=O)c1ccc2ccccc2c1)S(=O)(=O)Cc1ccccc1	–	–	50	10.3	50	179	–
CN(NS(=O)(=O)c1ccc2ccccc2c1)S(=O)(=O)c1ccccc1	–	2.5	–	–	50	–	–
CCS(=O)(=O)NN(C)S(=O)(=O)c1ccc(OC)cc1	149	–	50	-8.7	–	–	–
CN(NS(=O)(=O)c1ccc2ccccc2c1)S(=O)(=O)c1ccc(Cl)cc1	–	-4	100	9	50	–	–
Cc1ccc(S(=O)(=O)NN(C)S(=O)(=O)c2ccc3ccccc3c2)cc1	120	–	75	8.6	–	–	–
Cc1ccc(S(=O)(=O)NN(C)S(=O)(=O)Cc2ccccc2)cc1	126	1	100	0.3	50	–	–
COc1ccc(S(=O)(=O)NN(C)S(=O)(=O)Cc2ccccc2)cc1	–	0.2	–	–	150	–	–
CN(NS(=O)(=O)c1ccc(Cl)cc1)S(C)(=O)=O	214	-8.7	60	-9.4	60	219	–
Cc1ccc(S(=O)(=O)N(C)NS(=O)(=O)c2ccc3ccccc3c2)cc1	–	–	75	9.3	–	–	–
CN(NS(C)(=O)=O)S(=O)(=O)c1ccc(Br)cc1	–	4.2	–	–	–	225	20
CN(NS(=O)(=O)c1ccccc1)S(=O)(=O)c1ccccc1	–	-2.3	50	-4.8	100	175	–
COc1ccc(S(=O)(=O)NN(C)S(=O)(=O)c2ccc(Cl)cc2)cc1	130	1	150	-4.3	50	189	–
CN(NS(=O)(=O)c1ccc(Cl)cc1)S(=O)(=O)c1ccc(Br)cc1	–	2	–	–	–	–	200
CCS(=O)(=O)NN(C)S(=O)(=O)c1ccc(I)cc1	–	5.2	–	–	30	177	–
CN(NS(C)(=O)=O)S(=O)(=O)c1ccc2ccccc2c1	–	1.4	–	–	20	193	–
CN(NS(C)(=O)=O)S(=O)(=O)Cc1ccccc1	165	1.9	20	6.7	30	–	–
CN(NS(C)(=O)=O)S(=O)(=O)c1ccc(Cl)cc1	–	-1.4	20	5.3	20	–	–
COc1ccc(S(=O)(=O)N(C)NS(=O)(=O)c2ccc3ccccc3c2)cc1	–	-0.1	–	–	100	–	–
CN(NS(C)(=O)=O)S(=O)(=O)c1ccc(I)cc1	–	4	–	–	40	–	–
